According to ChEMBL document CHEMBL1149590, “Synthesis and evaluation of homo-bivalent GnRHR ligands” (Bioorg Med Chem, 2007):

Experiments:
[1] = target: T1, Gonadotropin-releasing hormone receptor (Homo sapiens, UniProt P30968); test: Antagonist activity at human GnRHR expressed in CHO cells after 30 mins by luciferase reporter gene assay; type: functional, cell-based
T1 sequence (P30968 whole entry): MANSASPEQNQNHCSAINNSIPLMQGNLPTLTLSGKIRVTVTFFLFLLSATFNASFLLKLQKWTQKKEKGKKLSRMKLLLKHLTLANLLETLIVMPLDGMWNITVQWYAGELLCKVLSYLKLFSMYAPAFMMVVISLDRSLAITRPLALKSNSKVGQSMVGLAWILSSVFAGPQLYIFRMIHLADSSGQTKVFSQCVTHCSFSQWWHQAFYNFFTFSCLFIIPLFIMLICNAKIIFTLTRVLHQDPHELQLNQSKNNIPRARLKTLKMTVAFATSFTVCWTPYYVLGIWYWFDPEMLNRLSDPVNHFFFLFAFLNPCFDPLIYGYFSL

[2] = target: T1, Gonadotropin-releasing hormone receptor; test: Displacement of [125I]triptorelin from human GnRHR expressed in CHO cells; type: cell-based
Method in brief: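 Membranes from CHO cells expressing wild-type human GnRHR (20 µg protein) incubated with [125I]triptorelin (30,000 cpm) and five competitor concentrations in 50 mM Tris-HCl pH 7.4, 2 mM MgCl2, 0.1% BSA, 45 min at 22 °C. Nonspecific binding defined with 1 µM ganirelix. Filtration, gamma counting. Ki from IC50 via Cheng-Prusoff (Kd 1.1 nM); at least three experiments in duplicate.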

[3] = target: T2, Gonadotropin-releasing hormone receptor (Homo sapiens) (UniProt P30968); test: Displacement of [125I]triptorelin from human GnRHR expressed in CHO cells at 1 uM; type: cell-based
T2 sequence (whole entry): T1 sequence (P30968 whole entry)
Method in brief: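 Single-point displacement at 1 μM test compound. CHO membranes bearing wild-type human GnRHR (20 µg protein) incubated 45 min at 22 °C with [125I]triptorelin (30,000 cpm) in Tris-HCl pH 7.4 containing MgCl2 and BSA. Nonspecific binding taken with 1 µM ganirelix, total binding with buffer. Bound radioligand recovered by filtration and gamma-counted; percent displacement reported.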

SMILES	IC50 [1]	Ki [2]	Activity [3]
CCOC(=O)c1cn(Cc2c(F)cccc2F)c2nc(-c3ccc(NC(=O)NCc4cn(CCOCCOCCOCCn5cc(CNC(=O)Nc6ccc(-c7nc8n(Cc9c(F)cccc9F)cc(C(=O)OCC)c(=O)n8c7CN(C)Cc7ccccc7)cc6)nn5)nn4)cc3)c(CN(C)Cc3ccccc3)n2c1=O	0.355 µM	0.0295 µM	90%
CCNC(=O)Nc1ccc(-c2nc3n(Cc4c(F)cccc4F)cc(C(=O)NCc4cn(CCN=[N+]=[N-])nn4)c(=O)n3c2CN(C)Cc2ccccc2)cc1	> 10 µM		78%
CCNC(=O)Nc1ccc(-c2nc3n(Cc4c(F)cccc4F)cc(C(=O)OCC)c(=O)n3c2CN(CC(=O)NCc2cn(CCOCCOCCOCCOCCn3cc(CNC(=O)CN(Cc4ccccc4)Cc4c(-c5ccc(NC(=O)NCC)cc5)nc5n(Cc6c(F)cccc6F)cc(C(=O)OCC)c(=O)n45)nn3)nn2)Cc2ccccc2)cc1	0.309 µM	0.195 µM	89%
CCNC(=O)Nc1ccc(-c2nc3n(Cc4c(F)cccc4F)cc(C(=O)OCC)c(=O)n3c2CN(CC(=O)NCc2cn(CCOCCOCCN=[N+]=[N-])nn2)Cc2ccccc2)cc1	0.468 µM		83%
CCNC(=O)Nc1ccc(-c2nc3n(Cc4c(F)cccc4F)cc(C(=O)OCC)c(=O)n3c2CN(CC(=O)NCc2cn(CCN=[N+]=[N-])nn2)Cc2ccccc2)cc1	0.724 µM		74%
C#CCNC(=O)c1cn(Cc2c(F)cccc2F)c2nc(-c3ccc(NC(=O)NCC)cc3)c(CN(C)Cc3ccccc3)n2c1=O	7.08 µM	0.162 µM	85%
CCNC(=O)Nc1ccc(-c2nc3n(Cc4c(F)cccc4F)cc(C(=O)NCc4cn(CCOCCn5cc(CNC(=O)c6cn(Cc7c(F)cccc7F)c7nc(-c8ccc(NC(=O)NCC)cc8)c(CN(C)Cc8ccccc8)n7c6=O)nn5)nn4)c(=O)n3c2CN(C)Cc2ccccc2)cc1	> 10 µM		64%
CCNC(=O)Nc1ccc(-c2nc3n(Cc4c(F)cccc4F)cc(C(=O)NCc4cn(CCOCCOCCOCCn5cc(CNC(=O)c6cn(Cc7c(F)cccc7F)c7nc(-c8ccc(NC(=O)NCC)cc8)c(CN(C)Cc8ccccc8)n7c6=O)nn5)nn4)c(=O)n3c2CN(C)Cc2ccccc2)cc1	> 10 µM		86%
CCNC(=O)Nc1ccc(-c2nc3n(Cc4c(F)cccc4F)cc(C(=O)OCC)c(=O)n3c2CN(CC(=O)NCc2cn(CCOCCOCCn3cc(CNC(=O)CN(Cc4ccccc4)Cc4c(-c5ccc(NC(=O)NCC)cc5)nc5n(Cc6c(F)cccc6F)cc(C(=O)OCC)c(=O)n45)nn3)nn2)Cc2ccccc2)cc1	0.832 µM	0.0589 µM	84%
C#CCNC(=O)Nc1ccc(-c2nc3n(Cc4c(F)cccc4F)cc(C(=O)OCC)c(=O)n3c2CN(C)Cc2ccccc2)cc1	0.676 µM	0.00135 µM	98%
CCNC(=O)Nc1ccc(-c2nc3n(Cc4c(F)cccc4F)cc(C(=O)NCc4cn(CCOCCN=[N+]=[N-])nn4)c(=O)n3c2CN(C)Cc2ccccc2)cc1	> 10 µM		68%
CCNC(=O)Nc1ccc(-c2nc3n(Cc4c(F)cccc4F)cc(C(=O)OCC)c(=O)n3c2CN(C)Cc2ccccc2)cc1	0.0708 µM	0.00479 µM	99%
CCNC(=O)Nc1ccc(-c2nc3n(Cc4c(F)cccc4F)cc(C(=O)OCC)c(=O)n3c2CN(CC(=O)NCc2cn(CCOCCOCCOCCN=[N+]=[N-])nn2)Cc2ccccc2)cc1	0.724 µM		76%
CCNC(=O)Nc1ccc(-c2nc3n(Cc4c(F)cccc4F)cc(C(=O)NCc4cn(CCOCCOCCN=[N+]=[N-])nn4)c(=O)n3c2CN(C)Cc2ccccc2)cc1	> 10 µM		81%
CCNC(=O)Nc1ccc(-c2nc3n(Cc4c(F)cccc4F)cc(C(=O)NCc4cn(CCOCCOCCOCCN=[N+]=[N-])nn4)c(=O)n3c2CN(C)Cc2ccccc2)cc1	> 10 µM		69%
CCNC(=O)Nc1ccc(-c2nc3n(Cc4c(F)cccc4F)cc(C(=O)NCc4cn(CCOCCOCCOCCOCCn5cc(CNC(=O)c6cn(Cc7c(F)cccc7F)c7nc(-c8ccc(NC(=O)NCC)cc8)c(CN(C)Cc8ccccc8)n7c6=O)nn5)nn4)c(=O)n3c2CN(C)Cc2ccccc2)cc1	> 10 µM		85%
CCOC(=O)c1cn(Cc2c(F)cccc2F)c2nc(-c3ccc(NC(=O)NCc4cn(CCOCCOCCn5cc(CNC(=O)Nc6ccc(-c7nc8n(Cc9c(F)cccc9F)cc(C(=O)OCC)c(=O)n8c7CN(C)Cc7ccccc7)cc6)nn5)nn4)cc3)c(CN(C)Cc3ccccc3)n2c1=O	0.955 µM	0.0234 µM	94%

SMILES	IC50 [1]	Ki [2]	Activity [3]
CCOC(=O)c1cn(Cc2c(F)cccc2F)c2nc(-c3ccc(NC(=O)NCc4cn(CCOCCOCCOCCOCCn5cc(CNC(=O)Nc6ccc(-c7nc8n(Cc9c(F)cccc9F)cc(C(=O)OCC)c(=O)n8c7CN(C)Cc7ccccc7)cc6)nn5)nn4)cc3)c(CN(C)Cc3ccccc3)n2c1=O	1.35 µM		89%
CCNC(=O)Nc1ccc(-c2nc3n(Cc4c(F)cccc4F)cc(C(=O)NCc4cn(CCn5cc(CNC(=O)c6cn(Cc7c(F)cccc7F)c7nc(-c8ccc(NC(=O)NCC)cc8)c(CN(C)Cc8ccccc8)n7c6=O)nn5)nn4)c(=O)n3c2CN(C)Cc2ccccc2)cc1	> 10 µM		26%
CCOC(=O)c1cn(Cc2c(F)cccc2F)c2nc(-c3ccc(NC(=O)NCc4cn(CCOCCOCCOCCN=[N+]=[N-])nn4)cc3)c(CN(C)Cc3ccccc3)n2c1=O	3.02 µM		84%
CCOC(=O)c1cn(Cc2c(F)cccc2F)c2nc(-c3ccc(NC(=O)NCc4cn(CCOCCOCCOCCOCCN=[N+]=[N-])nn4)cc3)c(CN(C)Cc3ccccc3)n2c1=O	0.676 µM		90%
CCOC(=O)c1cn(Cc2c(F)cccc2F)c2nc(-c3ccc(NC(=O)NCc4cn(CCOCCOCCN=[N+]=[N-])nn4)cc3)c(CN(C)Cc3ccccc3)n2c1=O	2.4 µM		84%
C#CCNC(=O)CN(Cc1ccccc1)Cc1c(-c2ccc(NC(=O)NCC)cc2)nc2n(Cc3c(F)cccc3F)cc(C(=O)OCC)c(=O)n12	1 µM	0.00525 µM	98%
CCNC(=O)Nc1ccc(-c2nc3n(Cc4c(F)cccc4F)cc(C(=O)OCC)c(=O)n3c2CN(CC(=O)NCc2cn(CCOCCn3cc(CNC(=O)CN(Cc4ccccc4)Cc4c(-c5ccc(NC(=O)NCC)cc5)nc5n(Cc6c(F)cccc6F)cc(C(=O)OCC)c(=O)n45)nn3)nn2)Cc2ccccc2)cc1	1.55 µM		71%
CCNC(=O)Nc1ccc(-c2nc3n(Cc4c(F)cccc4F)cc(C(=O)OCC)c(=O)n3c2CN(CC(=O)NCc2cn(CCn3cc(CNC(=O)CN(Cc4ccccc4)Cc4c(-c5ccc(NC(=O)NCC)cc5)nc5n(Cc6c(F)cccc6F)cc(C(=O)OCC)c(=O)n45)nn3)nn2)Cc2ccccc2)cc1	1.91 µM		65%
CCNC(=O)Nc1ccc(-c2nc3n(Cc4c(F)cccc4F)cc(C(=O)OCC)c(=O)n3c2CN(CC(=O)NCc2cn(CCOCCOCCOCCOCCN=[N+]=[N-])nn2)Cc2ccccc2)cc1	0.832 µM		78%
CCNC(=O)Nc1ccc(-c2nc3n(Cc4c(F)cccc4F)cc(C(=O)OCC)c(=O)n3c2CN(CC(=O)NCc2cn(CCOCCN=[N+]=[N-])nn2)Cc2ccccc2)cc1	0.525 µM		66%
CCOC(=O)c1cn(Cc2c(F)cccc2F)c2nc(-c3ccc(NC(=O)NCc4cn(CCN=[N+]=[N-])nn4)cc3)c(CN(C)Cc3ccccc3)n2c1=O	2.57 µM		76%
CCOC(=O)c1cn(Cc2c(F)cccc2F)c2nc(-c3ccc(NC(=O)NCc4cn(CCOCCN=[N+]=[N-])nn4)cc3)c(CN(C)Cc3ccccc3)n2c1=O	3.63 µM		85%
CCNC(=O)Nc1ccc(-c2nc3n(Cc4c(F)cccc4F)cc(C(=O)OCC)c(=O)n3c2CN(CC(=O)NCc2cn(CCOCCOCCOCCn3cc(CNC(=O)CN(Cc4ccccc4)Cc4c(-c5ccc(NC(=O)NCC)cc5)nc5n(Cc6c(F)cccc6F)cc(C(=O)OCC)c(=O)n45)nn3)nn2)Cc2ccccc2)cc1	1.32 µM	0.0692 µM	71%
CCNC(=O)Nc1ccc(-c2nc3n(Cc4c(F)cccc4F)cc(C(=O)NCc4cn(CCOCCOCCOCCOCCN=[N+]=[N-])nn4)c(=O)n3c2CN(C)Cc2ccccc2)cc1	> 10 µM		70%
CCOC(=O)c1cn(Cc2c(F)cccc2F)c2nc(-c3ccc(NC(=O)NCc4cn(CCn5cc(CNC(=O)Nc6ccc(-c7nc8n(Cc9c(F)cccc9F)cc(C(=O)OCC)c(=O)n8c7CN(C)Cc7ccccc7)cc6)nn5)nn4)cc3)c(CN(C)Cc3ccccc3)n2c1=O	1.91 µM		68%
CCOC(=O)c1cn(Cc2c(F)cccc2F)c2nc(-c3ccc(NC(=O)NCc4cn(CCOCCn5cc(CNC(=O)Nc6ccc(-c7nc8n(Cc9c(F)cccc9F)cc(C(=O)OCC)c(=O)n8c7CN(C)Cc7ccccc7)cc6)nn5)nn4)cc3)c(CN(C)Cc3ccccc3)n2c1=O	3.16 µM		88%
